Only some compounds are listed: those with a hit (about 2.5% of all), similar ones and a draw of the others.
GSTO1 inh = counter-screen for RBBP9 inhibitors: inhibitors of human GSTO1; inhibition, % at 5.96 µM; recombinant GSTO1, activity-based probe fluorescence polarization; P78417; actives 1.1% (n = 300,000);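 active means inhibition above the campaign mean inhibition plus 3 SD, cut at about 35% in these data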
Fh CTSL1 inh = counter-screen for PFM18AAP inhibitors: inhibitors of F. hepatica cathepsin L1. recombinant F. hepatica cathepsin L1, Z-Leu-Arg-MCA fluorescence. actives 0.49% (n = 300,000). inhibition, % at 5.96 µM. AID 1906;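 active means inhibition above the mean of all tested compounds plus 3 SD, set per screening campaign, cut at about 17% in these data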
TDP2 absorb = TDP2 (human) inhibition, absorbance primary screen; O95551; AID 720702; inhibition, % at 12.8 µM; recombinant TDP2, T5PNP hydrolysis, p-nitrophenol absorbance 415 nm; actives 0.34% (n = 370,000);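 active means inhibition above the mean of all tested compounds plus 3 SD, set per campaign, cut at about 25% in these data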
Target sequence (O95551 whole entry, looked up): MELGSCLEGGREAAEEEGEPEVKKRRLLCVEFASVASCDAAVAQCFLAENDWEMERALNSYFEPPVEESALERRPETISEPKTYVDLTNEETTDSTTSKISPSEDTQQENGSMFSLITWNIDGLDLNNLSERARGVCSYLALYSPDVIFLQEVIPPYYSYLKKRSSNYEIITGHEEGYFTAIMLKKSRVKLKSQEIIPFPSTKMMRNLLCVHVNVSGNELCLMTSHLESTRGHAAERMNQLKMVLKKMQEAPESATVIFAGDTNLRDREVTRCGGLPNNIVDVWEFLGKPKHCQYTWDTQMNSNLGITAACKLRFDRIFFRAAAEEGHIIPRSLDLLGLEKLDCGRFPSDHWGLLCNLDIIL
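Assay system: recombinant human TDP2 / Reagent: T5PNP substrate at 5 mM, a TopII-DNA adduct mimic / Measured by: epi absorbance from released p-nitrophenol / Evaluation: % inhibition relative to enzyme-containing and enzyme-free wells / Control set: enzyme-free and DMSO wells / Replicates: each compound tested once, singlicate / Schedule: enzyme reaction with compound for 2 h at 37 °C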
PRMT1 inh = PRMT1 (human) inhibition, primary screen | Q99873 | recombinant PRMT1, activity-based probe fluorescence polarization | inhibition, % at 2.79 µM | actives 1.3% (n = 370,000) | AID 652257;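 active means inhibition above about 21% made by adding two undisclosed values, limit read from the data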
PAD4 FP inh = PAD4 (human) enzyme inhibition | inhibition, % at 6.36 µM | actives 0.41% (n = 330,000) | recombinant PAD4, RCA probe fluorescence polarization | Q9UM07;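 active means percent inhibition above a cutoff equal to the mean of all tested compounds plus 3 SD, cut at about 15% in these data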
Large screens that a line does not name were inactive.

O=C(NN=Cc1ccc2c(c1)OCO2)NN=Cc1ccc2c(c1)OCO2	none (no result: GSTO1 inh, Fh CTSL1 inh, PAD4 FP inh)
CC(C)CC(NS(=O)(=O)c1ccc2c(c1)oc(=O)n2C)C(=O)N1CC=C(c2ccccc2)CC1 (stereo unspecified)	Fh CTSL1 inh 77
COC(=O)CCC(=O)N1C2=NC3=C(C(=O)N(Cc4ccc5c(c4)OCO5)C3=O)C3N(C)c4ccccc4[C@]23C[C@H]1CO (stereo partly specified)	none (no result: GSTO1 inh, Fh CTSL1 inh, PAD4 FP inh)
CCOc1ccccc1NC(=O)c1ccc2c(c1)C(=O)N(CC1CCCO1)C2=O (stereo unspecified)	Fh CTSL1 inh 18
Cn1cc(/C=N/NC(N)=S)c2ccccc21	Fh CTSL1 inh 100
c1ccc(-c2nc(-c3ccco3)n3ccccc23)cc1	PRMT1 inh 24
Cc1oc2c(CN(C)C)c(O)ccc2c(=O)c1-c1cscn1	TDP2 absorb 38
CCC1CCC(C(=O)NC(C(=O)NCCN2CCOCC2)C(C)C)CC1 (stereo unspecified)	Fh CTSL1 inh 30
CCCC[C@H](CCCc1ccc(F)cc1)CCC(=O)N(c1ccccc1)c1ccccc1	none (no result: GSTO1 inh, Fh CTSL1 inh, PAD4 FP inh)
O=c1[nH][nH]c(C(F)(F)F)c1C=Nc1ccccc1	none
CCCc1cc(=O)[nH]c(SCC(=O)N(C)Cc2ccccc2)n1	none
CCOc1cc(N2CCOCC2)c(OCC)cc1NC(=O)COC(=O)c1cc(C)oc1C	Fh CTSL1 inh 41
Cc1cc(-n2c(C)cc(C(=O)CSc3ccc4c(c3)OCCO4)c2C)no1	PRMT1 inh 22
NC1=[N+](Cc2ccccc2)C[C@H]2C(=C3CCCC[C@H]3n3c(=O)n(-c4ccccc4)c(=O)n32)N1	none (no result: GSTO1 inh, Fh CTSL1 inh, PAD4 FP inh)
Cc1cc(NS(=O)(=O)c2ccc(NC(=O)/C=C/c3ccco3)cc2)nc(C)n1	PRMT1 inh 24
Fc1ccc2cnc(-c3ccccc3F)cc2c1	none (no result: GSTO1 inh, Fh CTSL1 inh)
COC(=O)c1[nH]c2ccccc2c1NC(=O)CN1CCN(C(=O)c2ccco2)CC1	GSTO1 inh 36
N[C@H](C(=O)Nc1ccc(Cl)cc1C(=O)c1ccc[nH]1)c1ccccc1	none (no result: GSTO1 inh, Fh CTSL1 inh, PAD4 FP inh)
C#CCNC(=O)C[C@H]1C[C@@]2(C(=O)OC)C(=C[C@H](C(C)C)O[C@@H]2C2CC2)N(CCCCCCCC)C1=O	none (no result: GSTO1 inh, Fh CTSL1 inh, PAD4 FP inh)
Cc1cccc(/N=C/c2nc(-c3ccccc3Br)oc2O)n1	Fh CTSL1 inh 67
CCCCCOc1ccc(/C=N/NC(=O)CSc2nnc(-c3ccc(OC)cc3)n2-c2ccc(C)cc2)cc1	none (no result: GSTO1 inh, Fh CTSL1 inh, PAD4 FP inh)
O=C(O)c1ccc(N2C(=O)CC(N3CCC(c4nc5ccccc5[nH]4)CC3)C2=O)cc1 (stereo unspecified)	none
Cc1ccc(NC(=O)c2cc(-c3ccc(C)c(C)c3O)n[nH]2)cc1C	none
COC(=O)[C@]12C[C@H](CC(=O)N3CCN(C(=O)c4ccco4)CC3)C(=O)N(Cc3ccc(Cl)cc3Cl)C1=C[C@H](C1CCCC1)O[C@@H]2C	none (no result: GSTO1 inh, Fh CTSL1 inh, PAD4 FP inh)
O=C(Nc1ccccn1)C(=O)Nc1ccccn1	none
O=C1C=CC2=C3c4cc(O)c(O)cc4CC3(O)COC2=C1O (stereo unspecified)	PRMT1 inh 56 (no result: GSTO1 inh, Fh CTSL1 inh, PAD4 FP inh)
Cc1ccc(CNC(=O)COc2ccc(C(=O)c3ccc(F)cc3)cc2)cc1	GSTO1 inh 56
COc1cc(C(CC(=O)N2CCCC2)c2c(OC)cc(OC)c3ccc(=O)oc23)cc(OC)c1OC (stereo unspecified)	Fh CTSL1 inh 37
COc1ccc(S[C@]2(C(=O)N3CCOCC3)CC(=O)N(c3ccsc3)[C@@H]2c2ccc(OC)cc2)cc1	none (no result: GSTO1 inh, Fh CTSL1 inh, PAD4 FP inh)
COC(=O)c1ccc(CC(=O)c2ccc(O)cc2O)o1	none (no result: TDP2 absorb, PRMT1 inh)
COc1ccc(S(=O)(=O)N2CCCCC2)cc1NC(=O)CN1CCN(C(C)=O)CC1	none
CCCCC/C=C\C/C=C\C/C=C\CCCCC(=O)O	Fh CTSL1 inh 34
O=c1cc(-c2ccccc2)nc2cc(-c3ccc(Br)cc3)[nH]n12	none
C=CCOC(=O)c1cc(-c2ccc(/C=C3\C(=O)NC(=O)C(C#N)=C3C)o2)ccc1Cl	PRMT1 inh 25 (no result: GSTO1 inh, Fh CTSL1 inh, PAD4 FP inh)
Cc1ccc(OCC(=O)c2ccc(Cl)s2)c([N+](=O)[O-])n1	PRMT1 inh 24
O=C(NCSc1ccnc(SCNC(=O)c2ccccc2)n1)c1ccccc1	Fh CTSL1 inh 19
CCc1ccc(CCNC(=O)OC2CC3CC2[C@H]2CCCCN2[C@H]3C)cc1 (stereo partly specified)	none (no result: GSTO1 inh, Fh CTSL1 inh, PAD4 FP inh)
CC1CN(CCCCOc2ccc3ccccc3c2)CC(C)O1 (stereo unspecified)	Fh CTSL1 inh 19
O=C(CSc1nnc(-c2ccc(Cl)cc2)n1Cc1ccco1)c1cccs1	PRMT1 inh 23
COc1ccc(N=CC2=C(Nc3ccc(OC)cc3)c3c(C)nn(-c4ccccn4)c3CC2)cc1	GSTO1 inh 84, PAD4 FP inh 81 (no result: TDP2 absorb, PRMT1 inh)
